Source: paper PMC9444296 (Investigative Radiology, 2022)

What was measured:
CYP2C8 = CYP2C8 (Homo sapiens, UniProt P10632); assay: CYP2C8 inhibition in human liver microsomes; type: in vitro ADME; conditions: highest test concentration (100 μM)
[1] = Plasma protein binding, dog plasma; type: in vitro ADME; conditions: 37°C, 3 min, 10 kDa ultrafiltration, Gd by ICP-OES, n = 4
In short: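 Test compound at 50, 80 or 110 μM was incubated with human, dog or rat plasma (alongside HSA 40 mg/mL and PBS) at 37°C for 3 min. Mixtures were kept overnight and centrifuged to remove insolubles. Gd was measured by ICP-OES, and the binding ratio was taken as bound over total concentration.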

[2] = Metabolic stability in CD1 mouse hepatocytes; type: in vitro ADME; conditions: 2 hours of incubation, LC-MS/MS
CYP2D6 = CYP2D6 (Homo sapiens, UniProt P10635); assay: CYP2D6 inhibition in human liver microsomes; type: in vitro ADME; conditions: 0.01, 0.1, 1, 10, and 100 μM, pooled human liver microsomes 0.5 mg/mL
[3] = Gd remaining in rat tissues after toxicity study; type: in vivo; conditions: day 29, ICP-MS
In short: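 Femur, abdominal skin, liver, brain, quadriceps, lung, heart, kidney, spleen, colon and jejunum were collected, and residual Gd was measured by ICP-MS.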

Chain of CYP2D6 (P10635 whole entry): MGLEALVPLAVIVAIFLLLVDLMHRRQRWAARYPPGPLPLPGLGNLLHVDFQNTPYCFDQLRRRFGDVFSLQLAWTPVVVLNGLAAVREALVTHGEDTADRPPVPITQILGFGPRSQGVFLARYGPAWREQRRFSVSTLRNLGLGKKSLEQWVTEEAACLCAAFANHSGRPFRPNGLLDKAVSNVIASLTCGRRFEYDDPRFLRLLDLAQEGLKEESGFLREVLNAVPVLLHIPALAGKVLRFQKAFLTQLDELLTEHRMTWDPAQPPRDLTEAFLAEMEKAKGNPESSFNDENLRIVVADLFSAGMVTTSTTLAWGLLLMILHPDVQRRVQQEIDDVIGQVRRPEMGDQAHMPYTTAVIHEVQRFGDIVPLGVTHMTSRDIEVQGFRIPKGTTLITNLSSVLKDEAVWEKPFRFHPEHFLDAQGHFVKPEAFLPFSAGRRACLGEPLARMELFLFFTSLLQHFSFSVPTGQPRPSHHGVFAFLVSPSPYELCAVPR
Chain of CYP2C8 (P10632 whole entry): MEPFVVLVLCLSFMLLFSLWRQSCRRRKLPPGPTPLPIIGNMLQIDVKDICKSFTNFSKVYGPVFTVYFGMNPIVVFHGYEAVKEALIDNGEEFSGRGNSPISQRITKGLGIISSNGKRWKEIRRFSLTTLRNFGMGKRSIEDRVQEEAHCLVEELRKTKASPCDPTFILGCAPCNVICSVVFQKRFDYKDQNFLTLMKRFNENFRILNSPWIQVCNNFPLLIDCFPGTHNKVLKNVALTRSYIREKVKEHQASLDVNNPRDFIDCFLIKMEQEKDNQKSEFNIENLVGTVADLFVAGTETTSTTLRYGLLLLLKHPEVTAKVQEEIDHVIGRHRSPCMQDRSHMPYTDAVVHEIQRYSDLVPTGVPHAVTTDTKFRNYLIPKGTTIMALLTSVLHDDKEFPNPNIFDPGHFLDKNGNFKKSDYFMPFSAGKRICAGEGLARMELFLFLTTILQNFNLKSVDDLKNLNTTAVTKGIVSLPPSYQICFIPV

ZD2-N3-Gd(HP-DO3A) [MT218]
relative CYP2C8 activity, of the negative controls (CYP2C8): 52.5%
binding ratio to plasma proteins ([1]; 50 μM): 29.10%
binding ratio to plasma proteins ([1]; 80 μM): 26.91%
binding ratio to plasma proteins ([1]; 110 μM): 48.44%
remaining MT218 [2]: 50.6%
inhibition of CYP2D6 activity (CYP2D6): did not inhibit
Measured Concentration of Gd, Mean ([3]; Female rat, Bone, 0.15 mmol/kg/d daily IV 2 weeks): 0.19 μg/g Tissue
Measured Concentration of Gd, Mean ([3]; Female rat, Bone, 0.46 mmol/kg/d daily IV 2 weeks): 1.13 μg/g Tissue
Measured Concentration of Gd, Mean ([3]; Female rat, Bone, 1.39 mmol/kg/d daily IV 2 weeks): 4.90 μg/g Tissue
Measured Concentration of Gd, Mean ([3]; Female rat, Brain, 0.15 mmol/kg/d daily IV 2 weeks): BQL
Measured Concentration of Gd, Mean ([3]; Female rat, Brain, 0.46 mmol/kg/d daily IV 2 weeks): 0.03 μg/g Tissue
Measured Concentration of Gd, Mean ([3]; Female rat, Brain, 1.39 mmol/kg/d daily IV 2 weeks): 0.40 μg/g Tissue
Measured Concentration of Gd, Mean ([3]; Female rat, Colon, 0.15 mmol/kg/d daily IV 2 weeks): 0.15 μg/g Tissue
Measured Concentration of Gd, Mean ([3]; Female rat, Colon, 0.46 mmol/kg/d daily IV 2 weeks): 1.02 μg/g Tissue
Measured Concentration of Gd, Mean ([3]; Female rat, Colon, 1.39 mmol/kg/d daily IV 2 weeks): 3.44 μg/g Tissue
Measured Concentration of Gd, Mean ([3]; Female rat, Heart, 0.15 mmol/kg/d daily IV 2 weeks): BQL
Measured Concentration of Gd, Mean ([3]; Female rat, Heart, 0.46 mmol/kg/d daily IV 2 weeks): 3.17 μg/g Tissue
Measured Concentration of Gd, Mean ([3]; Female rat, Heart, 1.39 mmol/kg/d daily IV 2 weeks): 1.85 μg/g Tissue
Measured Concentration of Gd, Mean ([3]; Female rat, Jejunum, 0.15 mmol/kg/d daily IV 2 weeks): 0.23 μg/g Tissue
Measured Concentration of Gd, Mean ([3]; Female rat, Jejunum, 0.46 mmol/kg/d daily IV 2 weeks): 0.73 μg/g Tissue
Measured Concentration of Gd, Mean ([3]; Female rat, Jejunum, 1.39 mmol/kg/d daily IV 2 weeks): 3.26 μg/g Tissue
Measured Concentration of Gd, Mean ([3]; Female rat, Kidney, 0.15 mmol/kg/d daily IV 2 weeks): 26.46 μg/g Tissue
Measured Concentration of Gd, Mean ([3]; Female rat, Kidney, 0.46 mmol/kg/d daily IV 2 weeks): 100.81 μg/g Tissue
Measured Concentration of Gd, Mean ([3]; Female rat, Kidney, 1.39 mmol/kg/d daily IV 2 weeks): 346.00 μg/g Tissue
Measured Concentration of Gd, Mean ([3]; Female rat, Liver, 0.15 mmol/kg/d daily IV 2 weeks): 0.31 μg/g Tissue
Measured Concentration of Gd, Mean ([3]; Female rat, Liver, 0.46 mmol/kg/d daily IV 2 weeks): 1.03 μg/g Tissue
Measured Concentration of Gd, Mean ([3]; Female rat, Liver, 1.39 mmol/kg/d daily IV 2 weeks): 4.11 μg/g Tissue
Measured Concentration of Gd, Mean ([3]; Female rat, Lung, 0.15 mmol/kg/d daily IV 2 weeks): 0.20 μg/g Tissue
Measured Concentration of Gd, Mean ([3]; Female rat, Lung, 0.46 mmol/kg/d daily IV 2 weeks): 1.27 μg/g Tissue
Measured Concentration of Gd, Mean ([3]; Female rat, Lung, 1.39 mmol/kg/d daily IV 2 weeks): 3.86 μg/g Tissue
Measured Concentration of Gd, Mean ([3]; Female rat, Muscle, 0.15 mmol/kg/d daily IV 2 weeks): 0.03 μg/g Tissue
Measured Concentration of Gd, Mean ([3]; Female rat, Muscle, 0.46 mmol/kg/d daily IV 2 weeks): 0.21 μg/g Tissue
Measured Concentration of Gd, Mean ([3]; Female rat, Muscle, 1.39 mmol/kg/d daily IV 2 weeks): 1.27 μg/g Tissue
Measured Concentration of Gd, Mean ([3]; Female rat, Skin, 0.15 mmol/kg/d daily IV 2 weeks): 0.14 μg/g Tissue
Measured Concentration of Gd, Mean ([3]; Female rat, Skin, 0.46 mmol/kg/d daily IV 2 weeks): 1.26 μg/g Tissue
Measured Concentration of Gd, Mean ([3]; Female rat, Skin, 1.39 mmol/kg/d daily IV 2 weeks): 4.56 μg/g Tissue
Measured Concentration of Gd, Mean ([3]; Female rat, Spleen, 0.15 mmol/kg/d daily IV 2 weeks): 0.32 μg/g Tissue
Measured Concentration of Gd, Mean ([3]; Female rat, Spleen, 0.46 mmol/kg/d daily IV 2 weeks): 1.41 μg/g Tissue
Measured Concentration of Gd, Mean ([3]; Female rat, Spleen, 1.39 mmol/kg/d daily IV 2 weeks): 4.69 μg/g Tissue
Measured Concentration of Gd, Mean ([3]; Male rat, Bone, 0.15 mmol/kg/d daily IV 2 weeks): 0.28 μg/g Tissue
Measured Concentration of Gd, Mean ([3]; Male rat, Bone, 0.46 mmol/kg/d daily IV 2 weeks): 0.70 μg/g Tissue
Measured Concentration of Gd, Mean ([3]; Male rat, Bone, 1.39 mmol/kg/d daily IV 2 weeks): 5.85 μg/g Tissue
Measured Concentration of Gd, Mean ([3]; Male rat, Brain, 0.15 mmol/kg/d daily IV 2 weeks): BQL
Measured Concentration of Gd, Mean ([3]; Male rat, Brain, 0.46 mmol/kg/d daily IV 2 weeks): 0.07 μg/g Tissue
Measured Concentration of Gd, Mean ([3]; Male rat, Colon, 0.15 mmol/kg/d daily IV 2 weeks): 0.18 μg/g Tissue
Measured Concentration of Gd, Mean ([3]; Male rat, Colon, 0.46 mmol/kg/d daily IV 2 weeks): 0.79 μg/g Tissue
Measured Concentration of Gd, Mean ([3]; Male rat, Colon, 1.39 mmol/kg/d daily IV 2 weeks): 3.92 μg/g Tissue
Measured Concentration of Gd, Mean ([3]; Male rat, Heart, 0.15 mmol/kg/d daily IV 2 weeks): 0.14 μg/g Tissue
Measured Concentration of Gd, Mean ([3]; Male rat, Heart, 0.46 mmol/kg/d daily IV 2 weeks): 1.72 μg/g Tissue
Measured Concentration of Gd, Mean ([3]; Male rat, Heart, 1.39 mmol/kg/d daily IV 2 weeks): 2.56 μg/g Tissue
Measured Concentration of Gd, Mean ([3]; Male rat, Jejunum, 0.15 mmol/kg/d daily IV 2 weeks): 0.17 μg/g Tissue
Measured Concentration of Gd, Mean ([3]; Male rat, Jejunum, 0.46 mmol/kg/d daily IV 2 weeks): 0.73 μg/g Tissue
Measured Concentration of Gd, Mean ([3]; Male rat, Jejunum, 1.39 mmol/kg/d daily IV 2 weeks): 3.72 μg/g Tissue
Measured Concentration of Gd, Mean ([3]; Male rat, Kidney, 0.15 mmol/kg/d daily IV 2 weeks): 15.15 μg/g Tissue
Measured Concentration of Gd, Mean ([3]; Male rat, Kidney, 0.46 mmol/kg/d daily IV 2 weeks): 70.70 μg/g Tissue
Measured Concentration of Gd, Mean ([3]; Male rat, Kidney, 1.39 mmol/kg/d daily IV 2 weeks): 519.85 μg/g Tissue
Measured Concentration of Gd, Mean ([3]; Male rat, Liver, 0.15 mmol/kg/d daily IV 2 weeks): 0.22 μg/g Tissue
Measured Concentration of Gd, Mean ([3]; Male rat, Liver, 0.46 mmol/kg/d daily IV 2 weeks): 1.96 μg/g Tissue
Measured Concentration of Gd, Mean ([3]; Male rat, Liver, 1.39 mmol/kg/d daily IV 2 weeks): 4.85 μg/g Tissue
Measured Concentration of Gd, Mean ([3]; Male rat, Lung, 0.15 mmol/kg/d daily IV 2 weeks): BQL
Measured Concentration of Gd, Mean ([3]; Male rat, Lung, 0.46 mmol/kg/d daily IV 2 weeks): 1.33 μg/g Tissue
Measured Concentration of Gd, Mean ([3]; Male rat, Lung, 1.39 mmol/kg/d daily IV 2 weeks): 4.83 μg/g Tissue
Measured Concentration of Gd, Mean ([3]; Male rat, Muscle, 0.15 mmol/kg/d daily IV 2 weeks): BQL
Measured Concentration of Gd, Mean ([3]; Male rat, Muscle, 0.46 mmol/kg/d daily IV 2 weeks): 0.22 μg/g Tissue
